Assay results as given in ChEMBL document CHEMBL1140788, “Development of CXCR3 antagonists. Part 3: Tropenyl and homotropenyl-piperidine urea derivatives” (Bioorg Med Chem Lett, 2008).
≈ marks a conversion by molar mass, not a printed value. Calls of active or inactive are those of the source. The rule behind the calls is not given here.

What was measured:
[1] = Solubility at pH 6.5 buffer; type: physicochemical
[2] = Distribution coefficient, log D at pH 7.4; type: physicochemical; conditions: octanol/water
Summary of the method: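 Octanol–water partition at pH 7.4.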

[3] = Intrinsic clearance in human liver microsomes at 0.5 uM; type: ADME, Microsome
Mus musculus [4] = experiment: Ex vivo inhibition of CXCL11-induced mouse CXCR3 receptor internalization in mouse T cells at 30 mg/kg, po after 10 hrs; type: functional, organism-based; set-up: dose 30 mg/kg; conditions: T-cell
Summary of the method: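 Mice were dosed orally at 30 mg/kg, and plasma was taken at each timepoint after dosing. Activated murine T cells were incubated with that plasma, then stimulated with 3 nM CXCL11 (A75) for 60 min at 37 °C. Agonist was removed and surface CXCR3 was measured by flow cytometry.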

[5] = target: T1, C-X-C chemokine receptor type 3 (Homo sapiens, UniProt P49682); experiment: Antagonist activity at human CXCR3 by [35S]GTP-gamma-S binding assay; type: functional
T1 sequence (P49682 whole entry): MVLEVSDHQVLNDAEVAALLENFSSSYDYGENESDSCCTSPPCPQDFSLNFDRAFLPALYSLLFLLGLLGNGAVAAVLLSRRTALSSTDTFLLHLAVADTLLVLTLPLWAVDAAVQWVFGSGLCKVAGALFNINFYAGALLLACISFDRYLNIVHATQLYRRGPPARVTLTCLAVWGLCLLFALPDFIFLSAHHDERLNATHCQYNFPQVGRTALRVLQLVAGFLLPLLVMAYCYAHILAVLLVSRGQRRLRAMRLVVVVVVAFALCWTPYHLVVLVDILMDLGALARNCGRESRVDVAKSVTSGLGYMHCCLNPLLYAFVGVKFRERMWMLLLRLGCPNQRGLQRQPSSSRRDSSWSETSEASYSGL

Cytochrome P450 2D6 = Cytochrome P450 2D6 (Homo sapiens, UniProt P10635); experiment: Inhibition of CYP2D6; type: ADME
Mus musculus [6] = species: Mus musculus; experiment: In vitro inhibition of CXCL11-induced mouse CXCR3 receptor internalization in mouse T cells in presence of 90% naive mouse plasma; conditions: T-cell, read-out: pA2 (converted)
[7] = target: T2, Muscarinic acetylcholine receptor M2 (Homo sapiens, UniProt P08172); experiment: Inhibition of muscarinic M2 receptor
T2 sequence (P08172 whole entry): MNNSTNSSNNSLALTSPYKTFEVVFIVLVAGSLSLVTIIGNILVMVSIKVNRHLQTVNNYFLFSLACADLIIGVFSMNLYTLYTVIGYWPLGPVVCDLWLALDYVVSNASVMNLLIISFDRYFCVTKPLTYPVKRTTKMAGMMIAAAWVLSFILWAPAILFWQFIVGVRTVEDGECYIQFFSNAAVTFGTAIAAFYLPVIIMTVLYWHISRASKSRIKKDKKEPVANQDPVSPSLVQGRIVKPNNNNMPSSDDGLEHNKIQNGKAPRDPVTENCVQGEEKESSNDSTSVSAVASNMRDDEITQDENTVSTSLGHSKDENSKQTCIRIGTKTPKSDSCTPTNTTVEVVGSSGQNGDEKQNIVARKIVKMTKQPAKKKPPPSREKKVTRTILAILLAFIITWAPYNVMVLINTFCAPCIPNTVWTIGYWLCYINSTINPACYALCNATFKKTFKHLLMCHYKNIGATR

[8] = target: T3, 5-hydroxytryptamine receptor 1A (Homo sapiens, UniProt P08908); experiment: Inhibition of 5HT1A receptor
T3 sequence (P08908 whole entry): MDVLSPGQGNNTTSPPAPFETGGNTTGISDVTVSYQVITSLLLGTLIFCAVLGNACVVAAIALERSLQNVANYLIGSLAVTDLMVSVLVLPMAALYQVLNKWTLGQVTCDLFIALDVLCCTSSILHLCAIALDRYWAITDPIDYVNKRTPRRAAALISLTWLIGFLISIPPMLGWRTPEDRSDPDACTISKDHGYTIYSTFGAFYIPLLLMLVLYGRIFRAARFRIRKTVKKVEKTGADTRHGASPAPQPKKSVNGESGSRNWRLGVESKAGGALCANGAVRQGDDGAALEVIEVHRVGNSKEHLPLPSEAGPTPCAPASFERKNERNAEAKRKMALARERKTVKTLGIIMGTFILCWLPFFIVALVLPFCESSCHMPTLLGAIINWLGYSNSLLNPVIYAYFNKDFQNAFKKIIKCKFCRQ

[9] = target: 5-hydroxytryptamine receptor 5A (Homo sapiens, UniProt P47898); experiment: Inhibition of 5HT5A receptor
[10] = target: T4, C-X-C chemokine receptor type 3 (Mus musculus, UniProt O88410); experiment: Antagonist activity at mouse CXCR3; type: functional
T4 sequence (O88410 whole entry): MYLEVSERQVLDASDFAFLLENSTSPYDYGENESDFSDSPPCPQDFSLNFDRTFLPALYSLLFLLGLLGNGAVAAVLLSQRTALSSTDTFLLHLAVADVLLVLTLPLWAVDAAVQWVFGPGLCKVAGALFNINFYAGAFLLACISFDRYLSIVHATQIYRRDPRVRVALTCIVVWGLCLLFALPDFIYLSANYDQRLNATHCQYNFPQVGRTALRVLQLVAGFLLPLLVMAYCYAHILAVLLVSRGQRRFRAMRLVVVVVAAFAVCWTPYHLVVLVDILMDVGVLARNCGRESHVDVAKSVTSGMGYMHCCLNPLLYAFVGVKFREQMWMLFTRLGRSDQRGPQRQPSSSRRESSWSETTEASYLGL

[11] = Oral bioavailability in BALB/c mouse at 30 mg/kg; type: ADME, organism-based; conditions: in vivo
Summary of the method: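 Balb/c mice given 30 mg/kg orally; plasma concentrations followed over time, sampled from 0 to 16 h post dose.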

[12] = Inhibition of sodium channel
[13] = target: T5, Muscarinic acetylcholine receptor M1 (Homo sapiens, UniProt P11229); experiment: Inhibition of muscarinic M1 receptor
T5 sequence (P11229 whole entry): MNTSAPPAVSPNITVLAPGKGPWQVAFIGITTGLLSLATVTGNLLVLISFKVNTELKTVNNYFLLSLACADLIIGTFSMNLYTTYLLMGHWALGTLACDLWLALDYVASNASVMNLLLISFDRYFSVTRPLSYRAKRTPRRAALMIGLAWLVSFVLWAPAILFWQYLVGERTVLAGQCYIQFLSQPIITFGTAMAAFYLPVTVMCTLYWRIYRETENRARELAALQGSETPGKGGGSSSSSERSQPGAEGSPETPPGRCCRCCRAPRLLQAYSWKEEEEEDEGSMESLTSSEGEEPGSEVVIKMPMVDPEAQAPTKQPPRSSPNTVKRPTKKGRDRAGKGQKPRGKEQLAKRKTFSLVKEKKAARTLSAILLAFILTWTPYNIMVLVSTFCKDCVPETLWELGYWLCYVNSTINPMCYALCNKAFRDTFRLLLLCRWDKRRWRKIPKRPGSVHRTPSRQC

[14] = target: Muscarinic acetylcholine receptor M3 (Homo sapiens, UniProt P20309); experiment: Inhibition of muscarinic M3 receptor
[15] = Half life in mouse; type: ADME, organism-based; conditions: in vivo
Homo sapiens = species: Homo sapiens; experiment: Protein binding to human plasma; conditions: read-out: PPB
Mus musculus [16] = experiment: Ex vivo inhibition of CXCL11-induced mouse CXCR3 receptor internalization in mouse T cells at 30 mg/kg, po after 4 hrs; type: functional, organism-based; set-up: dose 30 mg/kg; conditions: T-cell
Summary of the method: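 Mice dosed orally at 30 mg/kg; plasma collected at timepoints post dose and incubated with activated murine T cells, then 3 nM CXCL11 (A75) for 60 min at 37 °C; agonist removed, surface CXCR3 measured by flow cytometry.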

Sequence of Cytochrome P450 2D6 (P10635 whole entry): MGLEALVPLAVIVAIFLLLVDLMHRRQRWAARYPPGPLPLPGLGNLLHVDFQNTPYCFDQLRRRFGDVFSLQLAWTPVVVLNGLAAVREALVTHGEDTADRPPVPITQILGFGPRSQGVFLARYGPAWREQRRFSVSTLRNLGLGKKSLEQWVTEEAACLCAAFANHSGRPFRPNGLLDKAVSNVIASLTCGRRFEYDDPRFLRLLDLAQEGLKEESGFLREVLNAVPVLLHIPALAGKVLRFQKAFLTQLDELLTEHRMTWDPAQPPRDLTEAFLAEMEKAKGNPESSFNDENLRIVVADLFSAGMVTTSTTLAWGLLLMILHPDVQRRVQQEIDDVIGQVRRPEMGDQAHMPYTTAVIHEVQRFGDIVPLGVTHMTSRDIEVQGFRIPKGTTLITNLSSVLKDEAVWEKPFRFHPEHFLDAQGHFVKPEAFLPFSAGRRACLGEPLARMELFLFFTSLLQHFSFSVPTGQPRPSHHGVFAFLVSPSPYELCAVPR
Sequence of Muscarinic acetylcholine receptor M3 (P20309 whole entry): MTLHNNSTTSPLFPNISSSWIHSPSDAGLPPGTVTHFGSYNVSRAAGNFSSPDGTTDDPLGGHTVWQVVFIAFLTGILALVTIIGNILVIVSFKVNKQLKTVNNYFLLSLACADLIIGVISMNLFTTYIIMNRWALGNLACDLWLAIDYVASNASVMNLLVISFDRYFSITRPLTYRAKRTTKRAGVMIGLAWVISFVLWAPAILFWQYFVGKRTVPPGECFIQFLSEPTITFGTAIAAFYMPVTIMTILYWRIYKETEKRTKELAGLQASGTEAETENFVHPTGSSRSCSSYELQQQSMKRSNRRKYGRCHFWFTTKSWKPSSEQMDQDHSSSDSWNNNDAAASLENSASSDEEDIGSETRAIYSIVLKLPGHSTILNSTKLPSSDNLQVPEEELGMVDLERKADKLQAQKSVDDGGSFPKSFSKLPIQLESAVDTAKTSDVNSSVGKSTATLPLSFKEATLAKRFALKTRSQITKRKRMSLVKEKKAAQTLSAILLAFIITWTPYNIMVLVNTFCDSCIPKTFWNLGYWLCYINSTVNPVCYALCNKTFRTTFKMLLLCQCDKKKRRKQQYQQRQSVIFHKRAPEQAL
Sequence of 5-hydroxytryptamine receptor 5A (P47898 whole entry): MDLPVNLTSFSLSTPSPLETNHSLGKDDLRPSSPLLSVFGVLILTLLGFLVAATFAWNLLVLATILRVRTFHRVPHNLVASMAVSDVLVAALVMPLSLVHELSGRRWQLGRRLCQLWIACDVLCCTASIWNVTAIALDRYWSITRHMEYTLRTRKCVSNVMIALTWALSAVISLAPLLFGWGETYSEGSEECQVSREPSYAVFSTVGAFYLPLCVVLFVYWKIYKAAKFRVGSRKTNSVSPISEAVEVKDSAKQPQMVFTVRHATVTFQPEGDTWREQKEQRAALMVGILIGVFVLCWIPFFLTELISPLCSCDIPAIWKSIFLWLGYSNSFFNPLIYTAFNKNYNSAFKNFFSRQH

| SMILES | solubility [1] [µg/mL] | logD [2] | microsomal CLint at 0.5 µM [3] [µL/min/mg] | Ki [5] [nM] | Ki [10] [nM] | also measured |
| --- | --- | --- | --- | --- | --- | --- |
| CC(=O)N1C2C=C(CN3C4CCC3CC(NC(=O)Nc3cc(F)cc(C(F)(F)F)c3)C4)CC1CCC2 (stereo not given) | 40 (≈ 78.7 µM) | 3.1 | 7 | 7 | 6 | Activity (Mus musculus [4]): Active; Ki (Cytochrome P450 2D6): 15000 nM; Kb (Mus musculus [6]): 95.5 nM; Ki [7]: 280 nM; Ki [8]: 280 nM; Ki [9]: 3000 nM; bioavailability [11]: 70%; Ki [12]: 570 nM; Ki [13]: 230 nM; Ki [14]: 1200 nM |
| O=C(Nc1cc(C(F)(F)F)cc(C(F)(F)F)c1)NC1CCN(CCC2CCS(=O)(=O)C2)CC1 (stereo not given) | 1360 (≈ 2710 µM) | 2.8 | 3.5 | 1100 |  | bioavailability [11]: 52%; half-life [15]: 5.5 h |
| CC1(C)[C@H]2CC=C(CN3CCC(NC(=O)Nc4cc(C(F)(F)F)cc(C(F)(F)F)c4)CC3)[C@@H]1C2 | < 1 | 5.1 | 82 | 26 | 400 | Ki (Cytochrome P450 2D6): 5000 nM; fraction unbound (Homo sapiens): 0.001 |
| CC(=O)N1CCC(CN2CCC(NC(=O)Nc3cc(C(F)(F)F)cc(C(F)(F)F)c3)CC2)CC1 | 850 (≈ 1720 µM) | 3.1 | 4.5 | 180 |  |  |
| CCOC(=O)N1C2C=C(CN3CCC(NC(=O)Nc4cc(F)cc(C(F)(F)F)c4)CC3)CC1CC2 (stereo not given) |  | 4.6 | 48 | 190 | 950 |  |
| CC(C)C(=O)N1C2C=C(CN3CCC(NC(=O)Nc4cc(F)cc(C(F)(F)F)c4)CC3)CC1CC2 (stereo not given) |  | 3.9 | 58 | 28 | 180 |  |
| CC(=O)N1C2CCC1CC(CN1CCC(NC(=O)Nc3cc(F)cc(C(F)(F)F)c3)CC1)C2 (mixture of isomers) |  | 2.8 |  | 120 | 650 |  |
| CC(=O)N1C2C=C(CN3CCC(NC(=O)Nc4cc(F)cc(OC(C)C)c4)CC3)CC1CCC2 (stereo not given) |  | 2.7 | 50 | 3 | 6 |  |
| CC(=O)N1C2C=C(CN3CCC(NC(=O)Nc4cccc(OC(C)C)c4)CC3)CC1CCC2 (stereo not given) |  | 2.5 | 22 | 11 | 33 |  |
| CC(C)(C)C(=O)N1CCC(CN2CCC(NC(=O)Nc3cc(C(F)(F)F)cc(C(F)(F)F)c3)CC2)CC1 | 45 (≈ 83.9 µM) | 4.2 | 80 | 60 |  | fraction unbound (Homo sapiens): 0.01 |
| O=C(Nc1cc(F)cc(C(F)(F)F)c1)NC1CCN(CC2=CC3CCC(C2)N3C(=O)C2CC2)CC1 (stereo not given) |  | 3.4 | 9 | 20 | 80 |  |
| CC(C)(C)C(=O)N1C2C=C(CN3CCC(NC(=O)Nc4cc(F)cc(C(F)(F)F)c4)CC3)CC1CC2 (stereo not given) |  | 4.2 | 60 | 18 | 100 |  |
| CC(C)(C)C(=O)N1C2C=C(CN3CCC(NC(=O)Nc4cc(F)cc(C(F)(F)F)c4)CC3)CC1CCC2 (stereo not given) |  | 4.5 | 74 | 10 | 57 |  |
| CC(=O)N1C2C=C(CN3CCC(NC(=O)Nc4cc(F)cc(C(F)(F)F)c4)CC3)CC1CCC2 (stereo not given) |  | 3.4 | 9 | 9 | 38 | Kb (Mus musculus [6]): 186 nM; Activity (Mus musculus [16]): Active |
| CC(=O)N1C2C=C(CN3CCC(NC(=O)Nc4cc(F)cc(C(F)(F)F)c4)CC3)CC1CC2 (stereo not given) |  | 3 | 11 | 27 | 120 |  |
| CC(=O)c1cccc(NC(=O)NC2CCN(CC3=CC4CCCC(C3)N4C(C)=O)CC2)c1 (stereo not given) |  | 2.8 | 10 | 280 |  |  |
| O=C(Nc1ccc2ccccc2c1)NC1CCN(C/C2=C/CCCCCC2)CC1 | 0.1 (≈ 0.255 µM) |  | 72 |  |  | fraction unbound (Homo sapiens): < 0.001; bioavailability [11]: 1% |
